Reference: ChEMBL document CHEMBL5385968 (RSC Med Chem, 2024)
The source made the active and inactive calls. The calls are words filed in the database; no cut-off is given here.

What was measured:
[1] = Cytotoxicity against CD-1 mouse bone marrow leucocytes assessed as reduction in cell viability at 25 uM incubated for 90 mins by CellTiter-Glo Luminescent assay; format: toxicity, cell-based; settings: leucocyte
In short: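 CD-1 mouse bone marrow leukocytes at 10^4 cells/well were exposed to compounds up to 25 μM (highest tested; final DMSO 1%) for 90 min at 37 °C, 5% CO2. Viability was read by CellTiter-Glo luminescence. IC50 values are mean ± SD of three independent experiments.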

[2] = molecular target: T1, Neutrophil elastase (Homo sapiens) (UniProt P08246); test: Inhibition of human neutrophil elastase using N-methylsuccinyl-Ala-Ala-Pro-Val-7-amino-4-methylcoumarin as substrate at 50 uM measured every 30 secs for 10 mins by fluorescence based analysis
T1 sequence (whole entry): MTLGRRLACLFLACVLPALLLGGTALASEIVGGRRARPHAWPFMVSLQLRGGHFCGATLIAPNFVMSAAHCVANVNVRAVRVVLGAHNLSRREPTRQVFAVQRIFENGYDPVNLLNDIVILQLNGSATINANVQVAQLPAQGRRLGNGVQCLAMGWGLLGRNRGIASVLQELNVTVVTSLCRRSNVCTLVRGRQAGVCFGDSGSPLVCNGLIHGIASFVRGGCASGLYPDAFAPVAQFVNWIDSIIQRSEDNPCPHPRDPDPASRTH

[3] = Antiradical activity against PMA-stimulated BALB/c mouse bone marrow leucocytes assessed as inhibition of ROS production measured for 60 mins by chemiluminescence based analysis; format: functional, cell-based; settings: Leucocyte, 1 h
In short: (§1)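 BALB/c mouse bone marrow leukocytes were suspended at 10^6 cells/ml in HBSS with Ca2+/Mg2+ and 40 μM L-012. Compounds were added in HBSS+ (final DMSO 1%), tested up to a highest concentration of 50 μM. Cells were stimulated with 200 nM PMA, and chemiluminescence was read every 2 min for 60 min at 37 °C. Values are mean ± SD, n=3.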

[4] = tested on: Leucocyte; test: Antiradical activity against PMA-stimulated BALB/c mouse bone marrow leucocytes assessed as inhibition of ROS production at 50 uM measured for 60 mins by chemiluminescence based analysis; format: functional, cell-based
In short: as §1, with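 “°C. IC50 came from % inhibition of the 60-min integrated signal versus log concentration (5–7 concentrations, nonlinear regression).” for “°C.”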

Structure (SMILES)	Activity [1]	inhibition [2]	other results
Cc1cccc(C(=O)n2[se]c3ccccc3c2=O)c1	Non-Toxic	–	–
O=C(c1ccsc1)n1[se]c2ccccc2c1=O	Non-Toxic	inactive	–
O=c1c2ccccc2[se]n1-c1ccccc1	–	inactive	–
CCOC(=O)CC(=O)n1[se]c2ccccc2c1=O	–	inactive	–
CCOC(=O)n1[se]c2ccccc2c1=O	–	inactive	–
O=C(NC1CC1)c1ccc(-n2[se]c3ccccc3c2=O)cc1	–	inactive	–
CC(C)(C)C(=O)Oc1ccc(S(=O)(=O)Nc2ccccc2C(=O)NCC(=O)O)cc1	Non-Toxic	–	–
O=C(C1CC1)n1[se]c2ccccc2c1=O	–	–	IC50 [3]: 50 nM
CC(C)(C)C(=O)Oc1ccc(S(=O)(=O)n2[se]c3ccccc3c2=O)cc1	Non-Toxic	–	–
O=C(NC1CC1)n1[se]c2ccccc2c1=O	–	inactive	–
Cc1cccc(NC(=O)c2ccc(-n3[se]c4ccccc4c3=O)cc2)c1	Non-Toxic	inactive	inhibition [4]: inactive
CCOC(=O)c1ccc(-n2[se]c3ccccc3c2=O)cc1	Non-Toxic	inactive	–
CCCCCC(=O)n1[se]c2ccccc2c1=O	Non-Toxic	–	inhibition [4]: inactive
